TbHK1 inh: Trypanosoma brucei hexokinase 1 inhibitors, primary screen, biochemical, G6PDH-coupled NADH absorbance, MLSCN library; recombinant TbHK1, G6PDH-coupled NADH A340; inhibition, % at 10 µM; 220,000 compounds, 0.11% hits; AID 1430, 2008;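 active = inhibition of 50% or more in the single-dose primary screen; inactive = inhibition below 50%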
Dynein transport: inhibitors of GR-EGFP nuclear translocation, primary screen, dynein cargo transport inhibitor project, imaging, high-content, 3617.4 mouse cells; z-score, hits read low; 220,000 compounds, 0.47% hits; test concentration mostly 20 µM; stimulated with dexamethasone, 1 µM; stronger effect = lower value; AID 1381, 2008;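 active = plate z-score of nuclear minus cytoplasmic receptor signal below a set negative limit, without overly bright fluorescence or cell loss, cut at about -3.5 in these data, passing the limit was not always enough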;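 also: z-score of nuclear minus cytoplasmic ring GR-EGFP intensity difference per well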
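medium = tetracycline-free induction medium containing charcoal-stripped FBS | probe or stimulus = dexamethasone, 1.0 µM final | timing = 48 h induction, then 1 h compound, then 30 min agonist, 37 °C | detection = automated 10x imaging of fixed Hoechst-stained cells | read-out basis = nuclear versus cytoplasmic GR-EGFP signal, averaged per well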
HKDC1 inh: HKDC1 hexokinase inhibitors, primary screen, biochemical, fluorescence, uHTS. 340,000 compounds, 0.16% hits. Q2TB90. inhibition, % at 20 µM. recombinant HKDC1, G6PDH/diaphorase resazurin coupled fluorescence;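 active = inhibition above about 35% when tested at 20 µM, limit read from the data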;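 also: plate controls were DMSO wells with enzyme for no effect and DMSO wells lacking enzyme for full effect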
Target sequence (Q2TB90 whole entry, looked up): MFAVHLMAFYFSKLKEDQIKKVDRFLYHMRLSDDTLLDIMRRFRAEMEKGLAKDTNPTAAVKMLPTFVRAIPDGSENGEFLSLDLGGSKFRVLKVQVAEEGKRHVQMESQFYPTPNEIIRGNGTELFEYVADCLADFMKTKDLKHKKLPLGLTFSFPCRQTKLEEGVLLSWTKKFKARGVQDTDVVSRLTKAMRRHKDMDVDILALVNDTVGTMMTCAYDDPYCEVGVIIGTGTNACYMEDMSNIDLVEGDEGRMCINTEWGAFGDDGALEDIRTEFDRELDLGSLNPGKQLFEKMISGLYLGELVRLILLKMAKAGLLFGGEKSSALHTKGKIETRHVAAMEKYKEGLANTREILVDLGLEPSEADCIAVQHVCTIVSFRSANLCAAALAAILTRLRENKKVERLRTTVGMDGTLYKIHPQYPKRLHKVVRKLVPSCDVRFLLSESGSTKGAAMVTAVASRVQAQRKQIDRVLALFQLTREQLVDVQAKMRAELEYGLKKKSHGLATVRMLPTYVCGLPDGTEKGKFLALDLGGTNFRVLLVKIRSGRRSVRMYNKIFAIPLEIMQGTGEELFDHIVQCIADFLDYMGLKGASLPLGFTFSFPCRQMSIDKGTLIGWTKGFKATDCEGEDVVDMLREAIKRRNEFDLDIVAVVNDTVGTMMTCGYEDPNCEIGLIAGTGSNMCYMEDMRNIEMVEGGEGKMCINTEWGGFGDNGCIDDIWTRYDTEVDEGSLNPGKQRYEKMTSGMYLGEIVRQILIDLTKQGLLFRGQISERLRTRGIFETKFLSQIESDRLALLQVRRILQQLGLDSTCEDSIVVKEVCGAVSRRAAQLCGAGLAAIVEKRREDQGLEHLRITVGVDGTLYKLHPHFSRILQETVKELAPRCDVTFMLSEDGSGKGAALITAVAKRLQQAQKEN
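test system = in-house recombinant HK5 (HKDC1) enzyme | amount = HKDC1 at 5 µg/mL | control set = DMSO-enzyme wells negative, buffer-substituted wells positive | compound = one dose of 20 µM, 1% DMSO | schedule = reaction time 90 min, room temperature, protected from light | technique = resorufin fluorescence at 613 nm | reagent = glucose with 1 mM ATP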
HSV augment: enhancers of HSV replication in host cells, fold increase, host cell viability. HSV replication augmentation in cells. maximum fold increase. 220,000 compounds, 0.005% hits. AID 1956, 2009; in the data active = maximum fold increase above about 1.5; inconclusive = no clear call, values can overlap the other calls; tested in PC3 cells
Autophagy HCS: autophagy modulators in MEF cells, primary screen, imaging, high-content, MEF GFP-LC3; MEF GFP-LC3 puncta imaging; test concentration mostly 10 µM; AID 463193, 2010; calls only at 10 µM (by protocol); 190,000 compounds, 0.98% hits;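 active = percentage of spot-positive cells more than 3 SD above its plate mean, without a fluorescence outlier flag or 80% toxicity; inconclusive = no clear call, values can overlap the other calls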;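 also: spot-positive cell cutoff set from DMSO-treated cells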
PERK inh: block of dimerizer-induced PERK translation repression, primary screen, PERK inhibitor project, CHO PERK-DD cells, SEAP luminescence, HTS. Eukaryotic translation initiation factor 2-alpha kinase 3 (Homo sapiens), Q9NZJ5. CHO PERK-DD fusion, SEAP luminescence translation reporter. inhibition, % at 5.6 µM. 220,000 compounds, 0.17% hits. AID 1416, 2008;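 active = inhibition above the mean inhibition of all tested compounds plus 3 SD, set separately per screening campaign, cut at about 2.9% in these data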;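 also: PERK kinase domain activated by AP20187 dimerizer at 100 nM; 0% = DMSO with dimerizer and 100% = rapamycin at 8.4 µM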
Dynein inh conf: dynein cargo transport inhibitors, GR-EGFP translocation, confirmation, imaging, high-content imaging, GR-EGFP cells | shares compounds with Dynein transport | calls only at 20 µM | 3617.4 GR-EGFP nuclear translocation imaging, dexamethasone-induced | 1,000 compounds, 69% hits | AID 463116, 2010;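 active = inhibition of receptor movement into the nucleus at or above a set limit in both runs, with normal cell brightness and cell count; inconclusive = limit reached in only one run, brightness and count normal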;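 also: dexamethasone at 1 µM final in well for 30 min; nuclear minus cytoplasmic GR-EGFP mean intensity difference in channel 2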
Numbers without * were called inactive. The list is not random: actives were taken first. Their share in the collection is about 1.2%.

Results for O=C(OCc1c(-c2ccccc2)ncc2ccccc12)c1cccc(Br)c1 ?
HKDC1 inh: 0

How did Cc1ccc(C(C[N+](=O)[O-])Sc2ccc(N)cc2)cc1 (configuration not stated) do in these assays?
TbHK1 inh: -14; Dynein transport: -6.7*; HKDC1 inh: 4; HSV augment: inactive; PERK inh: 2; Dynein inh conf: active

Results for CCOC(=O)c1c(-c2ccccc2)csc1NC(=O)/C(C#N)=C/c1ccc(O)c(OC)c1 ?
TbHK1 inh: -3; Dynein transport: -4.7*; HKDC1 inh: -1; HSV augment: inconclusive; Autophagy HCS: active; PERK inh: 0; Dynein inh conf: active

Results for Cc1oc2c(c(C)cc3oc(=O)c(CC(=O)N[C@@H](CCCNC(N)=O)C(=O)O)c(C)c32)c1C ?
HKDC1 inh: -2

How did Cc1nc(SC2CC(=O)N(c3ccccc3)C2=O)n[nH]1 (configuration not stated) do in these assays?
TbHK1 inh: 1; Dynein transport: -3.7*; HKDC1 inh: -13; HSV augment: inactive; Autophagy HCS: active; PERK inh: 2; Dynein inh conf: inactive

Results for CCCCSCCCNC(=S)Nc1ccccc1C ?
TbHK1 inh: 6; Dynein transport: 1.7; HKDC1 inh: -4; HSV augment: inactive; Autophagy HCS: inactive; PERK inh: 1

What do the screens show for `Cc1cc(C(=O)CCl)c(C)n1-c1ccon1`?
TbHK1 inh: -4; Dynein transport: -5.6*; HKDC1 inh: 7; HSV augment: inactive; Autophagy HCS: inactive; PERK inh: 0; Dynein inh conf: active

How did CC(c1ccccc1)N1CCN(C(=O)CCl)CC1 (configuration not stated) do in these assays?
TbHK1 inh: -3; Dynein transport: -4.9*; HKDC1 inh: -6; HSV augment: inactive; Autophagy HCS: inactive; PERK inh: 1; Dynein inh conf: inactive

What do the screens show for `COc1ccc2nc(C(C)O)[nH]c2c1` (configuration not stated)?
TbHK1 inh: 1; Dynein transport: -0.47; HKDC1 inh: -6; HSV augment: inactive; Autophagy HCS: inactive; PERK inh: 2

What do the screens show for `O=C(/C=C/c1cccc([N+](=O)[O-])c1)c1ccco1`?
HKDC1 inh: 17

Results for Cc1ccc(NS(=O)(=O)c2ccc(Br)cc2)nc1 ?
TbHK1 inh: -10; Dynein transport: 0.66; HKDC1 inh: -5; HSV augment: inactive; Autophagy HCS: inactive; PERK inh: 2

Results for O=C(OCC1CCC=CO1)C1CCC=CO1 (configuration not stated) ?
HKDC1 inh: -7

How did Cc1cc(C(=O)CCl)c(C)n1Cc1ccco1 do in these assays?
TbHK1 inh: -5; Dynein transport: -6*; HKDC1 inh: 16; HSV augment: inactive; Autophagy HCS: inactive; PERK inh: 1; Dynein inh conf: active

What do the screens show for `CCOc1cc(/C=C2\C(=O)N(Cc3ccco3)C(C)=C2C(=O)OC)ccc1O`?
TbHK1 inh: -4; Dynein transport: -4.4*; HKDC1 inh: 17; HSV augment: inactive; Autophagy HCS: inactive; PERK inh: 0; Dynein inh conf: active

What do the screens show for `COC(=O)c1cc([N+](=O)[O-])c(-n2cncn2)c([N+](=O)[O-])c1`?
TbHK1 inh: -7; Dynein transport: -4.6*; HKDC1 inh: -1; HSV augment: inactive; Autophagy HCS: inactive; PERK inh: 1; Dynein inh conf: active

Results for COc1ccccc1CNC(=O)c1ccc2c(=O)n3c(nc2c1)CCCCC3 ?
HKDC1 inh: -3

How did COc1ccc(CC(=O)Nc2ccc(OC)nc2)cc1 do in these assays?
TbHK1 inh: -5; Dynein transport: -0.16; HKDC1 inh: 18; HSV augment: inactive; Autophagy HCS: inactive; PERK inh: 0

What do the screens show for `COc1ccc(N(CC(=O)NC2CCCCC2)C(=O)c2ccc(C)s2)c(OC)c1`?
HKDC1 inh: -2

Results for COCCNC(=O)/C(C#N)=C/C=C/c1ccccc1[N+](=O)[O-] ?
TbHK1 inh: -37; Dynein transport: -3.5*; HKDC1 inh: 4; HSV augment: inactive; Autophagy HCS: inactive; PERK inh: 0; Dynein inh conf: active

Results for COC(=O)Cn1c(C)nc([N+](=O)[O-])c1Br ?
TbHK1 inh: 5; Dynein transport: -1.2; HKDC1 inh: -4; HSV augment: inactive; Autophagy HCS: inactive; PERK inh: 1

How did COCCC(=O)N1CCC(Oc2ccc(C(=O)N3CCC(N(C)C)C3)cc2)CC1 (configuration not stated) do in these assays?
HKDC1 inh: -4

How did COc1ccccc1N1CCc2c(C)nc3c(OC)cccc3c21 do in these assays?
TbHK1 inh: -25; HKDC1 inh: -18; HSV augment: inactive; Autophagy HCS: inactive; PERK inh: -1

How did O=[N+]([O-])c1ccc(/C=C/C2=NN(c3ccccc3)C(c3ccco3)C2)o1 (configuration not stated) do in these assays?
TbHK1 inh: 1; Dynein transport: -6.8; HKDC1 inh: 1; HSV augment: inconclusive; Autophagy HCS: active; PERK inh: 1; Dynein inh conf: active

What do the screens show for `CC(C)(C)C(=O)/C=c1\s/c(=C\c2ccc(-c3ccc([N+](=O)[O-])cc3)o2)c(=O)n1CC(=O)NC(N)=O`?
TbHK1 inh: -4; Dynein transport: -8*; HKDC1 inh: 0; HSV augment: inconclusive; PERK inh: 1; Dynein inh conf: active

Results for Cc1cc(NC(=O)c2cc(-c3ccc(C)s3)nc3ccccc23)no1 ?
TbHK1 inh: 1; Dynein transport: 0.077; HKDC1 inh: 0; HSV augment: inactive; Autophagy HCS: inactive; PERK inh: 1

Assay outcomes from PubChem BioAssay.
